Test results published in ChEMBL document CHEMBL1765023, “Acetyl analogs of combretastatin A-4: synthesis and biological studies” (Bioorg Med Chem, 2011).

Columns and labels:
Type in all cases: functional
[1] = test system: PC-3; assay: Growth inhibition of human PC3 cells after 48 hrs by sulforhodamine B assay; details: PC-3, 48 h
Procedure, shortened: (§1)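 NCI 60 human cancer cell line screen run at the National Cancer Institute. Cells had 48 h continuous exposure, and proliferation was read by sulforhodamine B staining. GI50 (50% growth inhibition) was taken from dose–response curves.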

[2] = test system: HCT-116; assay: Growth inhibition of human HCT116 cells after 48 hrs by sulforhodamine B assay; details: HCT-116, 48 h; procedure, shortened: as §1
[3] = test system: DU-145; assay: Growth inhibition of human DU145 cells after 48 hrs by sulforhodamine B assay; details: DU-145, 48 h; procedure, shortened: as §1
[4] = test system: L1210; assay: Antitumor activity against mouse L1210 cells xenografted in DBA2 mouse assessed as reduction in tumor volume at 50 mg/kg, ip QD administered on alternate days for 17 days measured on day 23; details: route intraperitoneal
Procedure, shortened: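 Female DBA2 mice, 5–7 weeks old, four per group. L1210 cells, passaged through a mouse, were washed three times in PBS and resuspended at 4.0 × 10^6 cells/mL. 100 µL (200,000 cells) was given sc to the flank on day 0. Vehicle-only controls. Tumor length and width were measured by caliper, and volume was compared on day 23.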

[5] = test system: HOP-92; assay: Growth inhibition of human HOP92 cells after 48 hrs by sulforhodamine B assay; details: HOP-92, 48 h; procedure, shortened: as §1
[6] = test system: HCC 2998; assay: Growth inhibition of human HCC2998 cells after 48 hrs by sulforhodamine B assay; details: HCC 2998, 48 h; procedure, shortened: as §1

COc1ccc(/C=C(/C(C)=O)c2cc(OC)c(OC)c(OC)c2)cc1O
GI50 [1]: 0.191 µM
TGI ([1]; read-out: pTGI): > 100 µM
GI50 [2]: 0.331 µM
TGI ([2]; read-out: pTGI): > 100 µM
GI50 [3]: 0.257 µM
TGI ([3]; read-out: pTGI (converted)): 0.813 µM
inhibition in vivo at 50 mg/kg [4]: 35%
GI50 [5]: 3.31 µM
TGI ([5]; read-out: pTGI): > 100 µM
GI50 [6]: 1.32 µM
TGI ([6]; read-out: pTGI (converted)): 11.5 µM
